Data set [1] in a line: Time of peak anticonvulsant effect in CF1 MICE after ip administration. Type of data set: functional, Mus musculus. The procedure, abridged: (§1)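 Male CF1 mice (ca. 24–34 g), compound in 0.5% methylcellulose suspension given ip or po; time (h) at which MES protection (against tonic hind limb extension) peaked was recorded and used for ED50 determination.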
A short description of data set [2]: Time of peak neurotoxic effect in CF1 mice. It is filed as ADME. The settings on record: mouse, in vivo. The essentials: (§2)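 Male CF1 mice (ca. 24–34 g), compound ip in 0.5% methylcellulose suspension; neurological deficit assessed by rotorod test, time (h) of peak neurotoxic effect recorded for TD50 determination.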
Data set [3] relates to Rattus norvegicus. The data set can be described thus: Intraperitoneal dose (100 mg/Kg) reducing rat corneal kindling 0.5 hr after administration. Type of data set: functional. The procedure, abridged: (§3)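 Sprague-Dawley rats (85–95 g initial) were kindled with 4 s, 8 mA corneal stimulations (butacaine anesthesia) to 10 consecutive stage 5 seizures. After a vehicle shock and a 2-day shock-free period, test drug was given ip or po and a single shock applied at time of peak effect. Seizures were scored on a modified Racine 0–5 scale. ED50 is the dose reducing severity by 50% (Litchfield–Wilcoxon).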

In data set [4] the test system is Rattus norvegicus. The data set can be described thus: Average seizure score for the rat cornea 0.5 hr after intraperitoneal administration of 0 mg/Kg of compound. Type of data set: functional. The procedure, abridged: (§4)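 Sprague-Dawley rats (85–95 g initial weight) kindled by corneal stimulation (4 s, 8 mA) twice daily for 5 to 6 days, then once daily until 10 consecutive stage 5 seizures. Butacaine sulfate 1% applied to the cornea as a topical anaesthetic. After a vehicle shock and a 2-day shock-free period, drug given ip, then a single shock at the time of peak effect. Scored on the modified Racine scale (0–5).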

In data set [5] the test system is Rattus norvegicus. The data set can be described thus: Dose reducing the seizure severity in rat cornea 1 hr after peroral administration. Type of data set: ADME, organism-based. The settings on record: po. The procedure, abridged: as §3
The test system of data set [6] is Rattus norvegicus. In words: Intraperitoneal dose (250 mg/Kg) reducing rat corneal kindling 0.5 hr after administration. It is filed as functional. The procedure, abridged: as §3
The test system of data set [7] is Rattus norvegicus. The data set can be described thus: Average seizure score for the rat cornea 0.5 hr after intraperitoneal administration of 250 mg/Kg of compound. Type of data set: functional. The procedure, abridged:
as §3

Data set [8] relates to Rattus norvegicus. In words: Average seizure score for the rat cornea 0.5 hr after intraperitoneal administration of 100 mg/Kg of compound. It is filed as functional. The essentials: as §3
Data set [9] relates to Rattus norvegicus. In words: Dose reducing the seizure severity in rat cornea 0.5 hr after peroral administration. Type of data set: functional. The note with it: po. The essentials:
as §3

Data set [10] is described as follows: Time of peak anticonvulsant effect in CF1 mice. Type of data set: functional, Mus musculus. The essentials:
as §1

Data set [11] can be described thus: Dose elevating electroshock induced seizure by 20% in CF1 mice after ip administration. Type of data set: functional, Mus musculus. The procedure, abridged: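 In CF1 male mice (ca. 24–34 g), compound was given ip in 0.5% methylcellulose. The current giving hind limb extension in 50% of mice was found by the up-and-down method, with 15–25 mice per group and a vehicle control group run with each experimental group. At least three doses were tested. The dose raising threshold current by 20% was taken from a plot of dose against % threshold increase.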

The test system of data set [12] is Rattus norvegicus. The data set can be described thus: Intraperitoneal dose (200 mg/Kg) reducing rat corneal kindling 0.5 hr after administration. It is filed as functional. The essentials:
as §3

For data set [13], the system named is Rattus norvegicus. In words: Intraperitoneal dose (0 mg/Kg) reducing rat corneal kindling 0.5 hr after administration. Type of data set: functional. The procedure, abridged:
as §4

In data set [14] the test system is Rattus norvegicus. In words: Average seizure score for the rat cornea 0.5 hr after intraperitoneal administration of 150 mg/Kg of compound. Type of data set: functional. The procedure, abridged: as §3
Data set [15] in a line: Time of peak neurotoxic effect in CF1 MICE after ip administration. It is filed as ADME, organism-based. The settings on record: mouse, in vivo. The essentials: as §2
Data set [16] concerns Rattus norvegicus. The data set can be described thus: Intraperitoneal dose (150 mg/Kg) reducing rat corneal kindling 0.5 hr after administration. It is filed as functional. The essentials: as §3
Data set [17] can be described thus: Dose protecting 50% of the mice from tonic hind limb extension at the time of […] after ip administration. The settings on record: Mus musculus, Hindlimb. It is filed as functional. The essentials:
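Phase II quantification in CF1 male mice (ca. 24–34 g), dosing ip or po in 0.5% methylcellulose suspension. ED50 is protection from tonic hind limb extension in MES. TD50 is rotorod neurotoxicity. Both were read at time of peak effect and derived by Litchfield–Wilcoxon with 95% confidence limits.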

In data set [18] the test system is Rattus norvegicus. In words: Average seizure score for the rat cornea 0.5 hr after intraperitoneal administration of 200 mg/Kg of compound. Type of data set: functional. The essentials:
as §3

Experimental findings from ChEMBL document CHEMBL1125497, “Synthesis and anticonvulsant activity of enaminones” (J Med Chem, 1992) are described below.

Usually ED50 stands for the dose that gives a 50% effect, or the effect in half of the subjects. Read a low ED50 as an effect at a small dose. With `CCCC(CCC)C(=O)O` [VALPROIC ACID], the TPE in [1] was found to be 0.5; in data set [2], 0.25; in data set [10], 0.25; in data set [15], 0.5. In addition, the Reduction is given as 49% in the data set with Rattus norvegicus [3]; 90% with Rattus norvegicus [6]; 98% in the data set with Rattus norvegicus [12]; 0% in the data set with Rattus norvegicus [13]; 76% in the data set with Rattus norvegicus [16]. Moreover, the Average seizure score is reported as 5 in the data set on Rattus norvegicus [4]; 0.5 in the data set with Rattus norvegicus [7]; 2.6 in the data set on Rattus norvegicus [8]; 1.2 with Rattus norvegicus [14]; 0.1 with Rattus norvegicus [18]. Moreover, the median effective dose (ED50) in the data set on Rattus norvegicus [5] came out at 117 mg/kg; with Rattus norvegicus [9], 96 mg/kg; in data set [17] it was 248 mg/kg. The compound also showed a Dose in [11] of 132 mg/kg.
